Published values of several laboratories.
Compare with care: the assays were run in different laboratories.
Sample: plasma

Compound	host	route	dose	notes	quantity	result
CCOC(=O)[C@@]12C[C@@H]1[C@@H](n1ccc3c(NC)nc(C#Cc4ccc(Cl)s4)nc31)[C@H](O)[C@@H]2O	male Sprague-Dawley rat	oral	1 mg/kg		AUC(0-inf)	38.2 ng·h/mL
C=CC(=O)N1CC2CC(n3nc(-c4ccc(C(=O)Nc5ccccn5)cc4)c4c(N)ncnc43)CC2C1 (centres unmarked)	male Wistar rat	oral	3 mg/kg		AUC(0-t)	908 ng·h/mL
N#Cc1ccc(Nc2nc(N)cc(Oc3c(F)cc(-c4ccc(C#N)cc4)cc3F)n2)cc1	Sprague-Dawley rat	intravenous	1 mg/kg		AUC	308 ng·h/mL
N#Cc1[nH]nnc1-c1cccc(OCc2cc(C(F)(F)F)ccc2C(F)(F)F)c1	male Sprague-Dawley rat	oral	10 mg/kg		AUC	46400 ng·h/mL
Cc1noc(-c2cc3cc(-c4nc(C(=O)NCc5ccncc5)[nH]c4C)ccc3[nH]2)n1	Sprague-Dawley rat	intravenous	1 mg/kg		AUC	3 µM·h
COc1cc2c3c(n(CCCN4CCOCC4)c(=O)c2cc1OC)-c1cc2c(cc1C3=O)OCO2	female Fischer 344 rat	intravenous	12 mg/m²	single dose	AUC(0-inf)	403 ng·h/mL
CCc1cc(C(=O)NC)c2nccc(N3CCc4c(cc(Cn5ccnc5)cc4-c4cn(C)nc4C(F)(F)F)C3=O)c2c1	male Sprague-Dawley rat	intravenous	3 mg/kg		AUC(0-inf)	1280 ng·h/mL
Oc1c(Br)cc(Cl)c2cccnc12	Sprague-Dawley rat	oral	20 mg/kg		AUC(0-inf)	4500 ng·h/mL
CCNC(=O)c1nc(-c2ccc3[nH]c(-c4nc(C)no4)cc3c2)c(C)[nH]1	Sprague-Dawley rat	intravenous	1 mg/kg		AUC	2.4 µM·h
N#Cc1[nH]nnc1-c1csc(-c2ccc(Cl)cc2)n1	male Sprague-Dawley rat	oral	10 mg/kg		AUC	18300 ng·h/mL
O=C1N(Cc2ccccc2Cl)c2ccccc2C12NN=C(c1ccccc1)S2 (centres unmarked)	Sprague-Dawley rat	oral	40 mg/kg		AUC	2820 ng·h/mL
